Experiment [1] concerns the target Delta-type opioid receptor (Homo sapiens, UniProt P41143). Description: Displacement of [3H]DADLE from human delta opioid receptor expressed in CHO cells.
Experiment [2] deals with Mu-type opioid receptor (Homo sapiens, UniProt P35372). Description: Displacement of [3H]DAMGO from human mu opioid receptor expressed in HEK293 cells. It counts as cell-based. The procedure, abridged: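 Radioligand competition binding against [³H]DAMGO on human μ-opioid receptor in transfected HEK-293 cells; affinity derived from displacement of the tritiated ligand.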
Mu-type opioid receptor, sequence (P35372 whole entry): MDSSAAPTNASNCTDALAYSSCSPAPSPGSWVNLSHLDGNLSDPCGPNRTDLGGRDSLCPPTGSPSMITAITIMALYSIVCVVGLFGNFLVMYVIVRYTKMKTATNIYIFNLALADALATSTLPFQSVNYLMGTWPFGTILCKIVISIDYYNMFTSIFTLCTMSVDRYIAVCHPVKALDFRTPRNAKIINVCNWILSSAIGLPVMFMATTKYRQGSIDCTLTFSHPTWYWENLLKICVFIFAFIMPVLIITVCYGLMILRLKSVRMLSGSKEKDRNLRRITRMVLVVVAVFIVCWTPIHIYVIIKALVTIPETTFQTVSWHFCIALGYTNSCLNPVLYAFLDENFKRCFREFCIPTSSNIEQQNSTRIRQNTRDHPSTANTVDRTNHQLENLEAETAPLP
(In a radioligand displacement assay an active substance lowers the binding of a labelled ligand.)

The target in experiment [3] is Kappa-type opioid receptor (Rattus norvegicus, UniProt P34975). The experiment can be described thus: Displacement of [3H]U69593 from rat kappa opioid receptor expressed in CHO cells.
Kappa-type opioid receptor, sequence (P34975 whole entry): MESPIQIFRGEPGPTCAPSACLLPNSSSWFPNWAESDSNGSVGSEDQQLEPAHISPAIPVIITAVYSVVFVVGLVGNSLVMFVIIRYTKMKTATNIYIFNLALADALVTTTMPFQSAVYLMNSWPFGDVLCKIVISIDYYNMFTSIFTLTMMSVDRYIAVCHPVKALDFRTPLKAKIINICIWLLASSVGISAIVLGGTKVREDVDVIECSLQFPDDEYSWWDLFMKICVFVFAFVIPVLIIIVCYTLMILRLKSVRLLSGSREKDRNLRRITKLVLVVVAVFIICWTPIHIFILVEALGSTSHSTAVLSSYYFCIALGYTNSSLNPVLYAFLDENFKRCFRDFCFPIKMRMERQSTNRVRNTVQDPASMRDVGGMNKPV

For six compounds, Ki results are on record in ChEMBL document CHEMBL1154971, “Synthesis and evaluation of opioid receptor-binding affinity of elaeocarpenine and its analogs” (Bioorg Med Chem Lett, 2010).

Usually Ki stands for the dissociation constant of the complex between target and ligand, obtained from inhibition or displacement. Read a high Ki as weaker binding.

Delta-type opioid receptor, sequence (P41143 whole entry): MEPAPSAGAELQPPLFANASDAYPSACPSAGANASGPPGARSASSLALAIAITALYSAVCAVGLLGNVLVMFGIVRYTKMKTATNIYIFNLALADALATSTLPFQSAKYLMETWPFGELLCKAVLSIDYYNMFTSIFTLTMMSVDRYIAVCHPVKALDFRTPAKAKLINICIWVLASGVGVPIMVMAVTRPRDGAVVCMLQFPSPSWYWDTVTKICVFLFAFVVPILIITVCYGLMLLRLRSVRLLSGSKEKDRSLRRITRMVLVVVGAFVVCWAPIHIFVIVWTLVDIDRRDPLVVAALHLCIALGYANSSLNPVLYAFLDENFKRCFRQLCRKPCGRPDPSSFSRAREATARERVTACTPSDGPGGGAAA

For the compound `Cc1cccc(O)c1C(=O)C1=CCCN2CCC[C@@H]12`, the inhibitory constant (Ki) stood at 94 µM in experiment [1], 45 µM in experiment [2] and 24 µM in experiment [3].

Regarding `COc1cccc(C)c1C(=O)C1=CCCN2CCC[C@@H]12`, the inhibition constant (Ki) is over 200 µM in experiment [1], over 200 µM in experiment [2] and 20 µM in experiment [3].

Take `O=C(C1=CCCN2CCC[C@@H]12)c1ccccc1O`: the Ki was over 200 µM in experiment [1], 49 µM in experiment [2] and 83 µM in experiment [3].

Take `Cc1cccc(O)c1C(=O)C1=CCCCN2CCC[C@@H]12`: the results for the Ki in experiment [1] and in experiment [2] were over 200 µM and 13 µM, respectively.

Consider `Cc1cccc(O)c1C(=O)C1=CCN2CCC[C@@H]12`, for which the figures for the Ki in experiment [1], in experiment [2] and in experiment [3] were over 200 µM, 3.2 µM and 35 µM, respectively.

As for `Cc1cccc(O)c1C(=O)C1=CCCN2CCC[C@H]12` [ELAEOCARPENINE], the values for the Ki in experiment [1], in experiment [2] and in experiment [3] were 14 µM, 18 µM and 12 µM, respectively.
